Test results reported in publication PMC2673089 (Journal of pharmaceutical sciences, 2008).

What was measured:
Caco-2 monolayers = experiment: Bidirectional transport and verapamil inhibition across Caco-2 monolayers; assay type: in vitro ADME
human CYP2C19 = human CYP2C19 (Homo sapiens, UniProt P33261); experiment: Metabolism by recombinant human CYP2C19 Supersomes; assay type: in vitro ADME
human CYP2E1 = human CYP2E1 (Homo sapiens, UniProt P05181); experiment: Metabolism by recombinant human CYP2E1 Supersomes; assay type: in vitro ADME
Sequence of human CYP2E1 (P05181 whole entry): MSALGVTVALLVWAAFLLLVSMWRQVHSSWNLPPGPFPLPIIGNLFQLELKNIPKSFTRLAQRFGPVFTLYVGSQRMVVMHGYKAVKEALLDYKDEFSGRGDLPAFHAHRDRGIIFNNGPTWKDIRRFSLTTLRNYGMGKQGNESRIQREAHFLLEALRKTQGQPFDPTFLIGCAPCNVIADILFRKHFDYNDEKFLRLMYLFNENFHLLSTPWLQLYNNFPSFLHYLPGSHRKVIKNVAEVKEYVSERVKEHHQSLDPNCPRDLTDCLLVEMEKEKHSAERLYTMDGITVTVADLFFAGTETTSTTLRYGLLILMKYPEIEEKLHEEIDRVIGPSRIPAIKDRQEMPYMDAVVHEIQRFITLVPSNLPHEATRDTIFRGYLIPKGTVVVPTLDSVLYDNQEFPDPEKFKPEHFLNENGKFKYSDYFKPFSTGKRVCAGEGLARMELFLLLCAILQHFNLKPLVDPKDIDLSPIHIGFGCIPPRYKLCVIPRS

rat CYP2C11 = molecular target: T1, rat CYP2C11 (Rattus norvegicus, UniProt P08683); experiment: Metabolism by recombinant rat CYP2C11 Supersomes; assay type: in vitro ADME
T1 sequence (P08683 1-500): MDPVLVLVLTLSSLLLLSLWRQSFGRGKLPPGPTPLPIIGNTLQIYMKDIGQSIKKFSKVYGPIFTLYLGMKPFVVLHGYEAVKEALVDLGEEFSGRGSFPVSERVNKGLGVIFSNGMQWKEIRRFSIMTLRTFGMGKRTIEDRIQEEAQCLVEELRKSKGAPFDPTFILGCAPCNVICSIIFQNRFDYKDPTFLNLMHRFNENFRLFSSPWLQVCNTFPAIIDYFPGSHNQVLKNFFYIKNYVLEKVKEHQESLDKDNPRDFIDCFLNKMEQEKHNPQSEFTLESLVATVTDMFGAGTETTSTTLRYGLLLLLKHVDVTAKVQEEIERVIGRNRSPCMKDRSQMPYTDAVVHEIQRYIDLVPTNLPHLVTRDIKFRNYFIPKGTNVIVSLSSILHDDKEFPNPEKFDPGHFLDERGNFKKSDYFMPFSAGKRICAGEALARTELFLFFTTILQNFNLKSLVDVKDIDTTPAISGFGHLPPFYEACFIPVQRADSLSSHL

[1] = system: extracellular levels of DA in the nucleus accumbens (NAc); experiment: Intracerebral microdialysis of NAc dopamine; assay type: in vivo, Sprague–Dawley rats; conditions: for maximal increase of DA: NAc dialysate; for time DA levels remained significantly elevated above basal: post hoc p < 0.05
Procedure, shortened: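 CMA/12 probe (2 mm) was perfused with aCSF at 1 μL/min. Dialysate was collected over 10-min periods to 360 min. DA by HPLC-ECD, as % of mean of four basal samples. Repeated-measures ANOVA, Dunnett vs time zero.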

histamine H1 receptors = conditions: read-out: H1 Ki; mean ± SEM; cited from earlier work
[2] = 0.1 mM, absence of verapamil, mean ± SD (n = 3)

Sequence of human CYP2C19 (P33261 whole entry): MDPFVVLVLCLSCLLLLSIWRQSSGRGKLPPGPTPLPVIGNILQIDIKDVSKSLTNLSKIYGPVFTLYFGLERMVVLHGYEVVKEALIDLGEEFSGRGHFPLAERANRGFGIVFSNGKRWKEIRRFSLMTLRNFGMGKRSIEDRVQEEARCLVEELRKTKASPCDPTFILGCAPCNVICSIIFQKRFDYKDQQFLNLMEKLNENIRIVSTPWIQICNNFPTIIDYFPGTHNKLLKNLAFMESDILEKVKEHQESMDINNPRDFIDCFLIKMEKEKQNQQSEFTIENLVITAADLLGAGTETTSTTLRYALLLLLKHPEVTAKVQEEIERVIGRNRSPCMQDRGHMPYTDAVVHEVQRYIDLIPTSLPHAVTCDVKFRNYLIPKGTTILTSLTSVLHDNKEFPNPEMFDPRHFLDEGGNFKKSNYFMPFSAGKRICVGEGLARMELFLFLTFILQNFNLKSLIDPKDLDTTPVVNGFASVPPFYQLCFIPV

## CC(C)[C@@H](N)CN1C2CCC1CC(OC(c1ccc(F)cc1)c1ccc(F)cc1)C2 (stereo partly drawn) [GA2-50, N-((R)-2″-amino-3″-methyl-n-butyl)-3α-[(bis-4′-fluorophenyl)methoxy]tropane]
Caco-2 monolayers
  Permeability relative to JHW 025: > 4 fold
Caco-2 monolayers; 0.1 mM, Papp(B-A)/Papp(A-B)
  Efflux Ratio: 8.3
Caco-2 monolayers; [2]
  Papp A-B: 1.37 ± 0.08 × 10^−6 cm/s
  Papp B-A: 11.36 ± 1.41 × 10^−6 cm/s
Caco-2 monolayers; verapamil 200 μM
  Enhancement ratio of A-B transport by verapamil: 3.4
Human CYP2C19; Human CYP 2C19 50 pmol/mL, 4 μM
  Intrinsic Clearance: 0.10 ± 0.01 (c) microliters per minute per picomole of P450
Human CYP2C19; human CYP2C19, 10 μM, 50 pmol/mL P450, p < 0.05
  Substrate disappearance after 60 min incubation vs control: statistically significant disappearance
Human CYP2E1; Human CYP 2E1 50 pmol/mL, 4 μM
  Intrinsic Clearance: 0.09 ± 0.02 (c,d) microliters per minute per picomole of P450
Human CYP2E1; human CYP2E1, 10 μM, 50 pmol/mL P450, p < 0.05
  Substrate disappearance after 60 min incubation vs control: statistically significant disappearance
Rat CYP2C11; Rat CYP 2C11 50 pmol/mL, 4 μM
  Intrinsic Clearance: 0.23 ± 0.01 (a) microliters per minute per picomole of P450
Rat CYP2C11; rat CYP2C11, 10 μM, 50 pmol/mL P450, p < 0.05
  Substrate disappearance after 60 min incubation vs control: statistically significant disappearance
Rat CYP2C11; rat CYP2C11, comparator values ref 26
  Intrinsic clearance, fold lower than 4′,4″-diCl BZT: 6.3 fold
[1]; 5 mg/kg i.v.
  maximal DA elevation relative to basal: 1.6 fold
  time of maximal DA increase postdose: 20 min
  maximal increase of DA: 159 % of the basal values
  time DA levels remained significantly elevated above basal: up to 1 h
[1]; 10 mg/kg i.v.
  maximal DA elevation relative to basal: 2.7 fold
  time of maximal DA increase postdose: 30 min
  maximal increase of DA: 274 % of the basal values
[1]; 10 mg/kg i.v., whole 6 h experiment
  time DA levels remained significantly elevated above basal: ≥ 6 h
[1]; GA2-50 + cocaine, 5 mg/kg of each i.v., simultaneous administration
  effect on cocaine-induced DA elevation: did not have significant effect on the DA elevation induced by cocaine
Histamine H1 receptors
  Ki: 218 ± 15.5 nM
